Reference: ChEMBL document CHEMBL1123529, “Analogues of substance P. Peptides containing D-amino acid residues in various positions of substance P and displaying agonist or receptor selective antagonist effects” (1986)
“And” between values parts separate entries of the source, which are not always exact repeats. Equal values may be shown once.

What was measured:
[1] = molecular target: Substance-P receptor (Cavia porcellus) (UniProt P30547); assay: Evaluated in vitro for percent agonist activity in guinea pig ileum (substance P receptor); format: functional, tissue-based
[2] = In vitro antagonistic activity against Substance P(6-11) in guinea pig ileum at concentration of 10 uM.; format: functional, Cavia porcellus
How it was run: (§1)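 Dose-response curves used a 3-min cycle with 1-min contact and washout, with SP or SP(6-11)-hexapeptide as agonist. Dose ratio is the agonist EC50 with antagonist divided by the EC50 alone. At least two preparations per compound; ratios under 2 were considered insignificant.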

[3] = In vitro antagonistic activity against Substance P on guinea pig ileum at concentration of 10 uM.; format: functional, Cavia porcellus; how it was run: as §1
[4] = molecular target: Substance-P receptor (Cavia porcellus) (UniProt P30547); assay: Antagonistic activity against Substance P(6-11) receptor in guinea pig ileum at concentration of 5 uM.; format: functional, tissue-based
How it was run: (§2)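 Distal ileum from Dunkin-Hartley guinea pigs (300-350 g, both sexes) in a Krebs organ bath at 37 °C, gassed with 95% O2/5% CO2. Agonist (SP or SP(6-11)) dose-response curves run on a 3-min cycle with 1-min contact, with and without antagonist. Dose ratio = agonist EC50 with antagonist / EC50 alone. At least two preparations per compound; ratios below 2 taken as insignificant.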

[5] = molecular target: Substance-P receptor (Cavia porcellus) (UniProt P30547); assay: Antagonistic activity against Substance P receptor in guinea pig ileum at concentration of 5 uM.; format: functional, tissue-based; how it was run: as §2

Sequence of Substance-P receptor (Cavia porcellus) (P30547 whole entry): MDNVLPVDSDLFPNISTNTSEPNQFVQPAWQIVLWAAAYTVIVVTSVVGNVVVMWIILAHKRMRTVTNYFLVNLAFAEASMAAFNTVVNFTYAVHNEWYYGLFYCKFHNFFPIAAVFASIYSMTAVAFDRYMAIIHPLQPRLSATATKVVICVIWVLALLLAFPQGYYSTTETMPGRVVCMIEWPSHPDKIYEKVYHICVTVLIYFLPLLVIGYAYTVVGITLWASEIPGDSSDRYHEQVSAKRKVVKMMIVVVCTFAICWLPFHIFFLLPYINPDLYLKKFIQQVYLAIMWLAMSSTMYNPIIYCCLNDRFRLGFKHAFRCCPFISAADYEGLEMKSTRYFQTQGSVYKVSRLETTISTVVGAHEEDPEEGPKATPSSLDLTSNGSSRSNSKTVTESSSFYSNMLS

Compound | SP [1] [%] | Activity [2] [dose ratio] | Activity [3] | further results
COC(=O)[C@@H](CCSC)NC(=O)[C@H](CC(C)C)NC(=O)CNC(=O)[C@H](Cc1ccccc1)NC(=O)[C@H](Cc1ccccc1)NC(=O)[C@@H](NC(=O)[C@H](NC(=O)[C@@H]1CCCN1C(=O)[C@H](CCCCN)NC(=O)[C@@H]1CCCN1C(=O)[C@@H](N)CCCN=C(N)N)C(C)C)C(C)C | 0.005 | – | – | –
COC(=O)[C@@H](CCSC)NC(=O)[C@H](CC(C)C)NC(=O)CNC(=O)[C@H]1CCCN1C(=O)[C@H]1CCCN1C(=O)[C@H](CCC(N)=O)NC(=O)[C@H](CCC(N)=O)NC(=O)[C@@H]1CCCN1C(=O)[C@H](CCCCNC(=O)OCc1ccccc1)NC(=O)[C@@H]1CCCN1C(=O)[C@H](CCCN=C(N)N)NC(=O)OCc1ccccc1 | < 0.0001 | <2 | <2 dose ratio | –
COC(=O)[C@H](CCSC)NC(=O)[C@H](CC(C)C)NC(=O)CNC(=O)[C@H](Cc1ccccc1)NC(=O)[C@H](Cc1ccccc1)NC(=O)[C@@H](Cc1ccccc1)NC(=O)[C@@H](Cc1ccccc1)NC(=O)[C@@H]1CCCN1C(=O)[C@H](CCCCNC(=O)OCc1ccccc1)NC(=O)[C@@H]1CCCN1C(=O)[C@H](CCCN=C(N)N)NC(=O)OCc1ccccc1 | – | <2 | <2 dose ratio | –
CSCC[C@@H](NC(=O)[C@H](CC(C)C)NC(=O)CNC(=O)[C@H](Cc1ccccc1)NC(=O)[C@H](Cc1ccccc1)NC(=O)[C@@H](NC(=O)[C@H](NC(=O)[C@@H]1CCCN1C(=O)[C@H](CCCCN)NC(=O)[C@@H]1CCCN1C(=O)[C@@H](N)CCCN=C(N)N)C(C)C)C(C)C)C(=O)O | 6.4 | – | – | –
COC(=O)[C@H](CCSC)NC(=O)[C@H](CC(C)C)NC(=O)CNC(=O)[C@H](Cc1ccccc1)NC(=O)[C@H](Cc1ccccc1)NC(=O)[C@@H](Cc1ccccc1)NC(=O)[C@@H](Cc1ccccc1)NC(=O)[C@@H]1CCCN1C(=O)[C@H](CCCCN)NC(=O)[C@@H]1CCCN1C(=O)[C@@H](N)CCCN=C(N)N | – | <2 | <2 dose ratio | –
COC(=O)[C@H](CCSC)NC(=O)[C@H](CC(C)C)NC(=O)CNC(=O)[C@H](Cc1ccccc1)NC(=O)[C@H](Cc1ccccc1)NC(=O)[C@H](NC(=O)[C@H](NC(=O)[C@@H]1CCCN1C(=O)[C@H](CCCCNC(=O)OCc1ccccc1)NC(=O)[C@@H]1CCCN1C(=O)[C@H](CCCN=C(N)N)NC(=O)OCc1ccccc1)C(C)C)C(C)C | – | <2 | <2 dose ratio | –
COC(=O)[C@@H](CCSC)NC(=O)[C@H](CC(C)C)NC(=O)[C@@H](Cc1c[nH]c2ccccc12)NC(=O)[C@@H](Cc1c[nH]c2ccccc12)NC(=O)[C@@H](Cc1c[nH]c2ccccc12)NC(=O)[C@H](CCC(N)=O)NC(=O)[C@H](CCC(N)=O)NC(=O)[C@@H]1CCCN1C(=O)[C@H](CCCCNC(=O)OCc1ccccc1)NC(=O)[C@@H]1CCCN1C(=O)[C@@H](N)CCCN=C(N)N | – | 5.6 | 10 dose ratio | –
COC(=O)[C@H](CCSC)NC(=O)[C@H](CC(C)C)NC(=O)CNC(=O)[C@H](Cc1ccccc1)NC(=O)[C@H](Cc1ccccc1)NC(=O)[C@H](CCC(N)=O)NC(=O)[C@H](CCC(N)=O)NC(=O)C1CCCN1C(=O)[C@H](CCCCNC(=O)OCc1ccccc1)NC(=O)C1CCCN1C(=O)[C@H](CCCN=C(N)N)NC(=O)OCc1ccccc1 (stereo in doubt) | 7 | – | – | –
COC(=O)[C@@H](CCSC)NC(=O)[C@H](CC(C)C)NC(=O)[C@@H](Cc1c[nH]c2ccccc12)NC(=O)[C@@H](Cc1c[nH]c2ccccc12)NC(=O)[C@@H](Cc1c[nH]c2ccccc12)NC(=O)[C@H](CCC(N)=O)NC(=O)[C@H](CCC(N)=O)NC(=O)[C@@H]1CCCN1C(=O)[C@H](CCCCNC(=O)OCc1ccccc1)NC(=O)[C@@H]1CCCN1C(=O)[C@H](CCCN=C(N)N)NC(=O)OCc1ccccc1 | – | <2 | <2 dose ratio | –
COC(=O)[C@@H](CCSC)NC(=O)[C@H](CC(C)C)NC(=O)CNC(=O)[C@H](NC(=O)[C@H](NC(=O)[C@H](CCC(N)=O)NC(=O)[C@H](CCC(N)=O)NC(=O)[C@@H]1CCCN1C(=O)[C@H](CCCCNC(=O)OCc1ccccc1)NC(=O)[C@@H]1CCCN1C(=O)[C@H](CCCN=C(N)N)NC(=O)OCc1ccccc1)C(C)C)C(C)C | – | <2 | <2 dose ratio | –
CSCC[C@@H](NC(=O)[C@H](CC(C)C)NC(=O)[C@@H](Cc1c[nH]c2ccccc12)NC(=O)[C@@H](Cc1c[nH]c2ccccc12)NC(=O)[C@@H](Cc1c[nH]c2ccccc12)NC(=O)[C@H](CCC(N)=O)NC(=O)[C@H](CCC(N)=O)NC(=O)[C@@H]1CCCN1C(=O)[C@H](CCCCNC(=O)OCc1ccccc1)NC(=O)[C@@H]1CCCN1C(=O)[C@H](CCCN=C(N)N)NC(=O)OCc1ccccc1)C(=O)O | – | – | <2 dose ratio | –
COC(=O)[C@@H](CCSC)NC(=O)[C@H](CC(C)C)NC(=O)CNC(=O)[C@H](Cc1ccccc1)NC(=O)[C@H](Cc1ccccc1)NC(=O)[C@@H]1CCCN1C(=O)[C@H]1CCCN1C(=O)[C@@H]1CCCN1C(=O)[C@H](CCCCN)NC(=O)[C@@H]1CCCN1C(=O)[C@@H](N)CCCN=C(N)N | 0.066 | – | – | –
COC(=O)[C@@H](CCSC)NC(=O)C(Cc1ccccc1)NC(=O)C(Cc1ccccc1)NC(=O)C(Cc1ccccc1)NC(=O)C(Cc1ccccc1)NC(=O)[C@H](CCC(N)=O)NC(=O)[C@H](CCC(N)=O)NC(=O)[C@@H]1CCCN1C(=O)[C@H](CCCCNC(=O)OCc1ccccc1)NC(=O)[C@@H]1CCCN1C(=O)[C@H](CCCN=C(N)N)NC(=O)OCc1ccccc1 (stereo in doubt) | < 0.0001 | <2 | <2 dose ratio | –
COC(=O)[C@@H](CCSC)NC(=O)[C@H](CC(C)C)NC(=O)CNC(=O)[C@H](Cc1ccccc1)NC(=O)[C@H](Cc1ccccc1)NC(=O)[C@H](Cc1ccccc1)NC(=O)[C@@H](Cc1ccccc1)NC(=O)[C@@H]1CCCN1C(=O)[C@H](CCCCN)NC(=O)[C@@H]1CCCN1C(=O)[C@@H](N)CCCN=C(N)N | 0 | – | – | –
CSCC[C@H](NC(=O)[C@H](CC(C)C)NC(=O)CNC(=O)[C@H](Cc1ccccc1)NC(=O)[C@H](Cc1ccccc1)NC(=O)[C@H](CCC(N)=O)NC(=O)[C@H](CCC(N)=O)NC(=O)C1CCCN1C(=O)[C@H](CCCCN)NC(=O)C1CCCN1C(=O)[C@@H](N)CCCN=C(N)N)C(N)=O (stereo in doubt) | 15 | – | – | –
COC(=O)[C@@H](CCSC)NC(=O)[C@H](CC(C)C)NC(=O)CNC(=O)[C@H](Cc1ccccc1)NC(=O)[C@H](Cc1ccccc1)NC(=O)[C@H](Cc1ccccc1)NC(=O)[C@@H](Cc1ccccc1)NC(=O)[C@@H]1CCCN1C(=O)[C@H](CCCCNC(=O)OCc1ccccc1)NC(=O)[C@@H]1CCCN1C(=O)[C@H](CCCN=C(N)N)NC(=O)OCc1ccccc1 | < 0.0001 | – | – | –
CSCC[C@@H](NC(=O)[C@H](CC(C)C)NC(=O)CNC(=O)[C@H](Cc1ccccc1)NC(=O)[C@H](Cc1ccccc1)NC(=O)[C@@H](NC(=O)[C@H](NC(=O)[C@@H]1CCCN1C(=O)[C@H](CCCCNC(=O)OCc1ccccc1)NC(=O)[C@@H]1CCCN1C(=O)[C@H](CCCN=C(N)N)NC(=O)OCc1ccccc1)C(C)C)C(C)C)C(=O)O | < 0.0001 | – | – | –
COC(=O)[C@H](CCSC)NC(=O)[C@H](Cc1c[nH]c2ccccc12)NC(=O)[C@@H](Cc1c[nH]c2ccccc12)NC(=O)[C@H](Cc1ccccc1)NC(=O)[C@H](Cc1ccccc1)NC(=O)[C@H](CCC(N)=O)NC(=O)[C@H](CCC(N)=O)NC(=O)[C@@H]1CCCN1C(=O)[C@H](CCCCNC(=O)OCc1ccccc1)NC(=O)[C@@H]1CCCN1C(=O)[C@H](CCCN=C(N)N)NC(=O)OCc1ccccc1 | 0 | – | – | Activity [4]: < 2 dose ratio; Activity [5]: < 2 dose ratio
CSCC[C@H](NC(=O)[C@H](CC(C)C)NC(=O)CNC(=O)[C@H](Cc1ccccc1)NC(=O)[C@H](Cc1ccccc1)NC(=O)[C@H](NC(=O)[C@H](NC(=O)[C@@H]1CCCN1C(=O)[C@H](CCCCNC(=O)OCc1ccccc1)NC(=O)[C@@H]1CCCN1C(=O)[C@H](CCCN=C(N)N)NC(=O)OCc1ccccc1)C(C)C)C(C)C)C(=O)O | – | <2 | <2 dose ratio | –
COC(=O)[C@@H](CCSC)NC(=O)[C@H](CC(C)C)NC(=O)[C@@H](Cc1c[nH]c2ccccc12)NC(=O)[C@@H](Cc1c[nH]c2ccccc12)NC(=O)[C@@H](Cc1c[nH]c2ccccc12)NC(=O)[C@H](CCC(N)=O)NC(=O)[C@H](CCC(N)=O)NC(=O)[C@@H]1CCCN1C(=O)[C@H](CCCCN)NC(=O)[C@@H]1CCCN1C(=O)[C@@H](N)CCCN=C(N)N | – | 9.9 | 3.9 dose ratio and 7.2 dose ratio | –
COC(=O)[C@@H](CCSC)NC(=O)[C@H](CC(C)C)NC(=O)CNC(=O)[C@@H](NC(=O)[C@H](NC(=O)[C@H](CCC(N)=O)NC(=O)[C@H](CCC(N)=O)NC(=O)[C@@H]1CCCN1C(=O)[C@H](CCCCNC(=O)OCc1ccccc1)NC(=O)[C@@H]1CCCN1C(=O)[C@H](CCCN=C(N)N)NC(=O)OCc1ccccc1)C(C)C)C(C)C | < 0.0001 | – | – | –
CSCC[C@H](NC(=O)[C@H](CC(C)C)NC(=O)CNC(=O)[C@H](Cc1ccccc1)NC(=O)[C@H](Cc1ccccc1)NC(=O)[C@H](CCC(N)=O)NC(=O)[C@H](CCC(N)=O)NC(=O)C1CCCN1C(=O)[C@H](CCCCNC(=O)OCc1ccccc1)NC(=O)C1CCCN1C(=O)[C@H](CCCN=C(N)N)NC(=O)OCc1ccccc1)C(=O)O (stereo in doubt) | 63 | – | – | –
